Sampled rows, rich in hits. Any-hit rate of the full collection: about 2.3%.
TRPC4 act = activators of mouse TRPC4 channel, primary screen, Fluo4 calcium, HEK293 TRPC4beta/mu-opioid cells | Short transient receptor potential channel 4 (Mus musculus), Q9QUQ5 | Fluo4 calcium fluorescence; hits give high values | B-score at 10 µM | 0.49% of 310,000 active | AID 2237, 2010;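 active = B-score above 5 SD of library B-scores, and initial fluorescence ratio not above library mean plus 5 SD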;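 also: positive B-score marks a calcium rise read as TRPC4 activation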
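System: HEK293 cells stably co-expressing mouse TRPC4beta and mu-opioid receptor; Schedule: Fluo4 dye loading 45 min at room temperature, 110 s recording; Detection: Fluo4 fluorescence, kinetic; Evaluation: B-scored integrated calcium fluorescence ratio; Controls: buffer (low) and maximal DAMGO (high).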
TRPC6 activator = mouse TRPC6 channel activators, primary screen, cell-based, HEK293, membrane potential dye | Short transient receptor potential channel 6 (Mus musculus), Q61143 | HEK293-TRPC6 membrane potential dye fluorescence; hits give high values | B-score at 10 µM | 0.13% of 310,000 active;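 active = B-score of the integrated fluorescence ratio above library mean plus 3 SD, and starting fluorescence ratio within library mean plus 5 SD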;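 also: higher score means more depolarization so channel activation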
Target sequence (Q61143 whole entry, looked up): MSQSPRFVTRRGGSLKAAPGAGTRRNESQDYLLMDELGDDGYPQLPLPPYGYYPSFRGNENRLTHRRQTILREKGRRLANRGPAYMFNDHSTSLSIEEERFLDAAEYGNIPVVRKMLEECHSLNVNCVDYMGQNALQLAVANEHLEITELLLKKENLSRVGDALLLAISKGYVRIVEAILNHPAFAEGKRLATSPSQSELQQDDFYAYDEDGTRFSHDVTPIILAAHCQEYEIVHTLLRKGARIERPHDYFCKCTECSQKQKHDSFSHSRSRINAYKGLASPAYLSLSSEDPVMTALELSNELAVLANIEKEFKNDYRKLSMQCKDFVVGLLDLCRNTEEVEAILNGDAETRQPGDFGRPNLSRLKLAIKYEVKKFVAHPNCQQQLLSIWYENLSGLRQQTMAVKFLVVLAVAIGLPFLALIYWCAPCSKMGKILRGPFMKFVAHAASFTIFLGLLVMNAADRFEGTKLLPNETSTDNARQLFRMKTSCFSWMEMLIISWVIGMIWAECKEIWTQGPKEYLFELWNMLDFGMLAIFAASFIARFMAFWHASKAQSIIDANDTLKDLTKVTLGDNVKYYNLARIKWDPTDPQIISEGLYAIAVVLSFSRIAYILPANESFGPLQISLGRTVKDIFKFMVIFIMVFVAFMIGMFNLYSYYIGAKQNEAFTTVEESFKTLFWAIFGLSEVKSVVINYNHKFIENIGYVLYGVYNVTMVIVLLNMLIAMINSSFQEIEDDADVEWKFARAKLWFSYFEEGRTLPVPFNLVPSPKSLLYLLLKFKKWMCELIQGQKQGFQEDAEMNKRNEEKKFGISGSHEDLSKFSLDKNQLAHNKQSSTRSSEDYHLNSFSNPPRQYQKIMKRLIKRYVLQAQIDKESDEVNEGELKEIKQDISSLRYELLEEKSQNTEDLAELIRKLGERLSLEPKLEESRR
TRPC4 PAM = positive allosteric modulators of TRPC4, primary screen, cell-based, mouse TRPC4beta, HEK293 mu-opioid, Fluo-4 calcium. DAMGO EC20, Fluo-4 Ca2+ flux; hits give high values. 0.42% of 310,000 active. Short transient receptor potential channel 4 (Mus musculus), Q9QUQ5. B-score at 10 µM. AID 2227, 2009;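 active = B-score of calcium response area above 5 SD of library B-scores, with initial fluorescence ratio within 5 SD of library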;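 also: B-score of integrated fluorescence ratio over time as area under calcium response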
TRPC6 inh = mouse TRPC6 channel inhibitors, primary screen, cell-based, HEK293, membrane potential dye | 1.1% of 310,000 active | Short transient receptor potential channel 6 (Mus musculus), Q61143 | B-score at 10 µM | ACh-evoked depolarization; hits give low values;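 active = B-score under library mean minus 3 SD, initial fluorescence not abnormally high, positive integrated signal ratio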;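 also: B-score derived from integrated fluorescence ratio over the kinetic read; more negative B-score means stronger inhibition of depolarization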
TRPC4 block = inhibitors of mouse TRPC4 channel, primary screen, Fluo4 calcium, HEK293 TRPC4beta/mu-opioid cells. B-score at 10 µM. DAMGO-evoked Fluo4 calcium flux; hits give low values. AID 2247, 2010. 0.39% of 300,000 active. Short transient receptor potential channel 4 (Mus musculus), Q9QUQ5;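 active = B-score over 3 SD under the library average, no early fluorescence shift, positive overall ratio signal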
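Assay system: TRPC4beta/mu-opioid receptor HEK293 cell line; compound dosing: single concentration per test compound; detection: Fluo4 Ca2+ flux fluorescence; evaluation: per-well B score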
TRPC4 sel inh 2 = second selectivity test of TRPC6 inhibitors: effect on mouse TRPC4; HEK293 TRPC4/MOR, membrane potential dye fluorescence; channel activated by saturating DAMGO dose; shares compounds with TRPC6 inh; inhibition, % at 10 µM; 42% of 920 active;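 active = compounds whose fluorescence signal differed from control wells by over 3 SD, either direction, in both duplicate plates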
TRPC4 spec = mouse TRPC4 modulation by TRPC6 hits, confirmation, selectivity assay for TRPC6 inhibitor project, cell-based, HEK293 TRPC4/mu-opioid, membrane potential dye; shares compounds with TRPC6 inh; 61% of 920 active; activity change, negative = inhibition, % at 10 µM; membrane potential fluorescence; AID 2777, 2010;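 active = rise or fall in signal beyond 3 SD of buffer-only wells in both replicate plates, either sign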;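 also: integrated kinetic ratio of fluorescence range over baseline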
HEK293 MPD ctr 2-1 = nonspecific membrane potential effects, parental HEK293, confirmation, counter-screen for TRPC6 inhibitor project, cell-based, second counter screen; AID 2779, 2010; 31% of 920 active; parental HEK293 membrane potential dye fluorescence; maximal acetylcholine challenge after compound addition; signal change vs control, % at 10 µM; shares compounds with TRPC6 inh;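 active = membrane potential signal moving either way by over 3 SD of the maximum-effect control, in both duplicate plates, meaning non-specific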
HEK293 MPD ctr-1 = membrane potential modulation in parental HEK293, confirmation, counter-screen for TRPC6 inhibitor project, cell-based | shares compounds with TRPC6 inh | parental HEK293 membrane potential dye fluorescence | membrane potential signal change, % at 10 µM | 60% of 920 active | AID 2780, 2010;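 active = membrane potential signal shifting up or down by more than 3 SD of buffer-only wells, on both duplicate plates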
HEK293 MPD ctr-2 = parental HEK293 membrane potential modulation, confirmation, counter-screen for TRPC6 modulator project, cell-based | 51% of 2,400 active | membrane potential dye fluorescence | membrane potential signal change, % at 10 µM | shares compounds with TRPC6 inh | AID 488924, 2010;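 active = membrane potential signal moves up or down beyond 5 SD from buffer-only wells, on both duplicate plates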
HEK293 MPD ctr 2-2 = second counter-screen for TRPC6 modulators: effect in parental HEK293 cells; shares compounds with TRPC6 inh; membrane potential dye fluorescence; after compound, maximal acetylcholine stimulation; inhibition, % at 10 µM; 14% of 2,400 active;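 active = membrane potential signal drops by more than 5 SD from the mean control signal, in both duplicate plates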;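 also: plate controls were acetylcholine ECmax control wells for no effect and buffer only wells for full effect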
TRPC4/MOR mod = TRPC4 modulation by TRPC6 hit compounds, confirmation, selectivity assay for TRPC6 modulator project, cell-based, HEK293 TRPC4/mu-opioid, membrane potential dye, mouse | shares compounds with TRPC6 inh | membrane potential fluorescence | percent change from control (negative = decrease, positive = increase), % at 10 µM | 69% of 2,400 active | AID 488927, 2010;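 active = membrane potential signal moved up or down beyond 5 SD of buffer control wells, in both duplicate plates, actives on both sides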;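 also: plate controls were assay buffer wells for no effect and DAMGO maximal-effect wells for full effect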
TRPC4/MOR inh 2 = second check of whether TRPC6 modulators also affect mouse TRPC4 | inhibition, % at 10 µM | AID 488928 | shares compounds with TRPC6 inh | 55% of 2,400 active | HEK293 TRPC4/mu-opioid, membrane potential dye fluorescence; stimulated with maximal-effect DAMGO;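 active = drop in membrane potential signal beyond 5 SD of the control wells in both duplicate plates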;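 also: TRPC4 counter screen for TRPC6 hits run under conditions tuned for TRPC6 not TRPC4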
TRPC6 block conf = mouse TRPC6 channel inhibitors, confirmation, HEK293 cells, membrane potential dye, duplicate; shares compounds with TRPC6 inh; ACh-evoked depolarization; inhibition, % at 10 µM; 43% of 3,300 active;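 active = fluorescence ratio falls more than 5 SD below the full-stimulation control mean, in both duplicate runs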;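 also: integrated fluorescence ratio of peak minus minimum over baseline after agonist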
TRPC6 act conf = mouse TRPC6 channel activators, confirmation, HEK293 cells, membrane potential dye, duplicate; shares compounds with TRPC6 inh; HEK293-TRPC6 membrane potential dye fluorescence, FDSS; activation, % at 10 µM; 11% of 2,800 active; AID 488961, 2010;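 active = ratio signal rise beyond 5 SD above unstimulated control wells' mean, seen in both duplicate runs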;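 also: plate controls were buffer EC0 wells for no effect and acetylcholine ECmax response for full effect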
* marks the source's active call; other numbers are inactive results; i = inactive; . = no result shown.

SMILES	TRPC4 act	TRPC6 activator	TRPC4 PAM	TRPC6 inh	TRPC4 block	HEK293 MPD ctr-2	HEK293 MPD ctr 2-2	TRPC4/MOR mod	TRPC4/MOR inh 2	TRPC6 block conf	TRPC6 act conf	others
CCOP(=O)(OCC)/C(C#N)=C/c1cc(OC)ccc1OC	i	i	i	i	i	.	.	.	.	.	.
CN(C)CCCN(C(=O)c1ccco1)c1nc(-c2ccc(Cl)cc2)cs1	i	i	i	-7.3*	-6*	.	.	.	.	i	i	TRPC4 sel inh 2=12%*;TRPC4 spec=i;HEK293 MPD ctr 2-1=i;HEK293 MPD ctr-1=-152%*
COc1ccc(-c2cc(C#N)nc(N3CCN(C)CC3)n2)cc1	i	i	i	i	i	.	.	.	.	.	.
CCOc1ccc(NC(=O)C2CCCN(C)C2)cc1 (configuration not stated)	i	i	i	i	i	.	.	.	.	.	.
N#Cc1nc(Cc2cccc3ccccc23)oc1NCCN1CCCCC1	i	i	i	-5.2*	i	106%*	i	10%*	63%*	i	.
FC(F)(F)c1cnc(N2CCSCC2)c(Cl)c1	i	i	i	i	i	.	.	.	.	.	.
CN(CC(=O)Nc1ccc(Cl)c(C(F)(F)F)c1)C(=O)Cc1c[nH]c2ccccc12	i	i	i	-5.7*	i	i	i	-11%*	48%*	58%*	i

High-throughput results deposited in PubChem BioAssay by Johns Hopkins Ion Channel Center.
